According to ChEMBL document CHEMBL3124932, “Design, synthesis and evaluation of genistein-O-alkylbenzylamines as potential multifunctional agents for the treatment of Alzheimer's disease” (Eur J Med Chem, 2014):
Activity calls are given as the source filed them.

What was measured:
[1] = Antioxidant activity assessed as trolox equivalent of APPH-induced radical scavenging activity at 1 to 10 uM preincubated for 15 mins followed by AAPH challenge measured every minute for 90 minutes by ORAC fluorescence assay; format: functional
Summary of the method: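 ORAC-FL in phosphate buffer pH 7.4. Samples (1–10 µM) preincubated with fluorescein (150 nM final) 15 min at 37 °C, then AAPH (12 mM final) added. Fluorescence (ex 485/em 535 nm) read each minute for 90 min. Net AUC over blank converted to Trolox equivalents using a 1–8 µM Trolox curve. Duplicates, at least 3 independent assays.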

[2] = molecular target: Butyrylcholinesterase (Rattus norvegicus) (UniProt Q9JKC1); assay: Inhibition of rat serum BuChE using butyrylthiocholine iodide as substrate at 50 uM after 15 mins by Ellman's method
Summary of the method: (§1)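 Modified Ellman assay in phosphate buffer pH 7.4. Enzyme sources: AChE from 5% rat cortex homogenate, preincubated 5 min with iso-OMPA to block BuChE; BuChE from 25% rat serum. Substrates were acetylthiocholine or butyrylthiocholine iodide. Compounds incubated 15 min at 37 °C, then DTNB added; A405 read. IC50 derived; triplicate, 3 independent experiments; "no active" means under 5% inhibition at 50 µM.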

[3] = molecular target: T1, Acetylcholinesterase (Rattus norvegicus, UniProt P37136); assay: Inhibition of rat cortex homogenate AchE using acetylthiocholine iodide as substrate after 15 mins by Ellman's method
T1 sequence (P37136 whole entry): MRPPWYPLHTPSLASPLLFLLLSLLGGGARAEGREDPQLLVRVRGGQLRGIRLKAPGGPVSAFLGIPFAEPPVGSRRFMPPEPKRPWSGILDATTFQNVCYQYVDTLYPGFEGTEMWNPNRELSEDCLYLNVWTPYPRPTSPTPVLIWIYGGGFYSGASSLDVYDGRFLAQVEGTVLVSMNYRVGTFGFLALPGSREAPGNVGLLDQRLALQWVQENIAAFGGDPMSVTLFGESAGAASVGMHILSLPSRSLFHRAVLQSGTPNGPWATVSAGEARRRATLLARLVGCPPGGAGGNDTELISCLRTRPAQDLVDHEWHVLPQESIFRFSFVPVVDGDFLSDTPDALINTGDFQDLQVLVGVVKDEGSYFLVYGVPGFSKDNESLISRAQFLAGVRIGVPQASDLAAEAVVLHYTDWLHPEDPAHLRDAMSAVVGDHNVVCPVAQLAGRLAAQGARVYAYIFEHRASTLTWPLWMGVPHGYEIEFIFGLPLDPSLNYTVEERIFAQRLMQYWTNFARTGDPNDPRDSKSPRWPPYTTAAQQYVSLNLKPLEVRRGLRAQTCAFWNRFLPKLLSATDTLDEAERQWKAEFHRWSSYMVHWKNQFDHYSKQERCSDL

[4] = molecular target: Acetylcholinesterase (Electrophorus electricus, UniProt O42275); assay: Inhibition of electric eel AchE using acetylthiocholine iodide as substrate after 15 mins by Ellman's method
[5] = test system: Mus musculus; assay: Cognition enhancing effect against scopolamine-induced memory deficit in po dosed Kunming mouse assessed as increase in latency time administered 1 hr before training followed by scopolamine challenge for 7 days measured after 24 hrs by step-down passive avoidance test; format: functional, organism-based
Summary of the method: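 Kunming mice, six weeks old, 18–22 g, either sex, n=10 per group. Oral dosing at 2, 6, 18 or 3, 9, 27 mg/kg in vegetable oil, 1 h before training; vehicle as negative control. Scopolamine (3 mg/kg i.p., in saline) given 30 min later. Behavioural testing after 7 days of treatment. Step-down training used a 0.5 mA, 2 s foot shock. Latency measured 24 h later, cut-off 300 s; mean ± SEM.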

[6] = molecular target: Amyloid-beta precursor protein (Homo sapiens) (UniProt P05067); assay: Induction of amyloid beta (1 to 42) (unknown origin) disaggregation assessed as reduction of Cu2+-induced amyloid beta fibril formation at 25 uM after 24 hrs by thioflavin T fluorescence method; set-up: scale not given: the % may be the effect or the level left
Summary of the method: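 Aβ1-42 (25 µM final, HFIP-pretreated) and Cu2+ (25 µM) in HEPES pH 6.6 with 150 mM NaCl, incubated 24 h at 37 °C. Test compound (25 µM final) then added for a further 24 h at 37 °C, wells sealed. Read by ThT in glycine-NaOH pH 8.5 (ex 446/em 490 nm). DMSO 12.5% final; triplicate.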

[7] = molecular target: Amyloid-beta precursor protein (Homo sapiens) (UniProt P05067); assay: Inhibition of Cu2+-induced amyloid beta (1 to 42) (unknown origin) aggregation at 25 uM after 24 hrs by thioflavin T fluorescence method
Summary of the method: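 Aβ1-42 (25 µM final, HFIP-pretreated) with an equimolar amount of Cu2+ (25 µM) in HEPES pH 6.6 with 150 mM NaCl. Incubated with or without compound (10–35 µM final) 24 h at 37 °C. ThT in glycine-NaOH pH 8.5 added, fluorescence ex 446/em 490 nm. DMSO 12.5% final. Percent inhibition relative to no-inhibitor wells; triplicate, mean of 3 independent experiments.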

[8] = molecular target: Amyloid-beta precursor protein (Homo sapiens) (UniProt P05067); assay: Inhibition of self-induced amyloid beta (1 to 42) (unknown origin) aggregation at 25 uM after 24 hrs by thioflavin T fluorescence method
Summary of the method: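 HFIP-pretreated Aβ1-42 (25 µM final) incubated with compound (10–50 µM) in 50 mM phosphate pH 7.4 for 24 h at 37 °C, wells sealed. ThT in glycine-NaOH pH 8.5 added; fluorescence ex 446/em 490 nm. DMSO 12.5% final. Percent inhibition relative to peptide without inhibitor; triplicate, mean of 3 independent experiments.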

[9] = molecular target: T2, Acetylcholinesterase (Homo sapiens, UniProt P22303); assay: Inhibition of human erythrocytes AchE using acetylthiocholine iodide as substrate after 15 mins by Ellman's method
[10] = molecular target: T2, Acetylcholinesterase; assay: Inhibition of human erythrocytes AchE using acetylthiocholine iodide as substrate at 50 uM after 15 mins by Ellman's method
Summary of the method: (§2)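 Modified Ellman assay with purified eel or human erythrocyte AChE (0.05 U/mL final) in phosphate buffer pH 8.0. Compound and enzyme incubated 15 min at 37 °C with acetylthiocholine iodide, then DTNB added; absorbance read at 412 nm. IC50 is the concentration giving 50% inhibition. Assays in triplicate, 3 independent experiments; "no active" means under 5% inhibition at 50 µM.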

[11] = molecular target: Acetylcholinesterase (Electrophorus electricus) (UniProt O42275); assay: Inhibition of electric eel AchE using acetylthiocholine iodide as substrate at 50 uM after 15 mins by Ellman's method; summary of the method: as §2
[12] = molecular target: T3, Acetylcholinesterase (Rattus norvegicus) (UniProt P37136); assay: Inhibition of rat cortex homogenate AchE using acetylthiocholine iodide as substrate at 50 uM after 15 mins by Ellman's method; summary of the method: as §1
T3 sequence (whole entry): T1 sequence (P37136 whole entry)

[13] = test system: Mus musculus; assay: Cognition enhancing effect against scopolamine-induced memory deficit in Kunming mouse assessed as increase in latency time at 5 mg/kg, po administered 1 hr before training followed by scopolamine challenge for 7 days measured after 24 hrs by step-down passive avoidance test; format: functional, organism-based; set-up: dose 5 mg/kg
Summary of the method: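 Kunming mice (18–22 g, six weeks old, either sex), 10 per group. Drug in vegetable oil given orally 1 h before training, with scopolamine (3 mg/kg i.p., in 0.9% saline) 30 min later. Behavioural testing one day after 7 days of treatment. Training: 0.5 mA, 2 s foot shock on stepping down from a block. Step-down latency measured 24 h later, 300 s cut-off. Mean ± SEM.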

T2 sequence (P22303 whole entry): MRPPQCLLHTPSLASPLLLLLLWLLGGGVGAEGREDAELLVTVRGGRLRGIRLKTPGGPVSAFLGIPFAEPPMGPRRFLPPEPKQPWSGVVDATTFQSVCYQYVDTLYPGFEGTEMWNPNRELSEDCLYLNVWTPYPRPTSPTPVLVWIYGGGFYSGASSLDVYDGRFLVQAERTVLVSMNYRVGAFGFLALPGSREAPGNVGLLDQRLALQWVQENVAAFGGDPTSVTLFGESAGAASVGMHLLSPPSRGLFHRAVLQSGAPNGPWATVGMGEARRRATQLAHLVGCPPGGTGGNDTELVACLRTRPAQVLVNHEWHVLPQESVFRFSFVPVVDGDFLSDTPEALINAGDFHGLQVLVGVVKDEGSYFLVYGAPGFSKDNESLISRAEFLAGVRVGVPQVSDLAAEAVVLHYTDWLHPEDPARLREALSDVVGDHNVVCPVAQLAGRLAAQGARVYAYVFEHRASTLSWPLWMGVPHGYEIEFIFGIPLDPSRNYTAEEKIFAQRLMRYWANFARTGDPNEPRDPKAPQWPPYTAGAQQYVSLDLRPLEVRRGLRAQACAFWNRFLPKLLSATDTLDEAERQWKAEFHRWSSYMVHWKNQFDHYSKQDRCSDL
Acetylcholinesterase (Electrophorus electricus, UniProt O42275), sequence (O42275 whole entry): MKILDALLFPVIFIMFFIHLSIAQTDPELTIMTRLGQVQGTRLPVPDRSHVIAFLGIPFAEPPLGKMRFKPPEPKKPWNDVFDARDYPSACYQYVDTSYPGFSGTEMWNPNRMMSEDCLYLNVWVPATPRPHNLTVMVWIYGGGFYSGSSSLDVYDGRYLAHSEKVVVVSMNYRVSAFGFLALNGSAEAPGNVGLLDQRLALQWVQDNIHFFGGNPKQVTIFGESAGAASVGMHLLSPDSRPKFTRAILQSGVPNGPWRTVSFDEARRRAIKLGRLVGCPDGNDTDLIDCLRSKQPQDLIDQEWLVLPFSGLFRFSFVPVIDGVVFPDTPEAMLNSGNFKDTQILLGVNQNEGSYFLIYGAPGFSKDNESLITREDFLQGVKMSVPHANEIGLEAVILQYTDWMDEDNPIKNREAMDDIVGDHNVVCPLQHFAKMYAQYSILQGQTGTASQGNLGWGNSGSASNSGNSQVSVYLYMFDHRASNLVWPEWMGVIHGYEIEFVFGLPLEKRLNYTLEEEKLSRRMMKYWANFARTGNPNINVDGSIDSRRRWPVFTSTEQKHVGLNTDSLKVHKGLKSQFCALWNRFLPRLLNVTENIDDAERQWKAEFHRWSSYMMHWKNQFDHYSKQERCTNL
Butyrylcholinesterase (Rattus norvegicus), sequence (Q9JKC1 as listed by the source): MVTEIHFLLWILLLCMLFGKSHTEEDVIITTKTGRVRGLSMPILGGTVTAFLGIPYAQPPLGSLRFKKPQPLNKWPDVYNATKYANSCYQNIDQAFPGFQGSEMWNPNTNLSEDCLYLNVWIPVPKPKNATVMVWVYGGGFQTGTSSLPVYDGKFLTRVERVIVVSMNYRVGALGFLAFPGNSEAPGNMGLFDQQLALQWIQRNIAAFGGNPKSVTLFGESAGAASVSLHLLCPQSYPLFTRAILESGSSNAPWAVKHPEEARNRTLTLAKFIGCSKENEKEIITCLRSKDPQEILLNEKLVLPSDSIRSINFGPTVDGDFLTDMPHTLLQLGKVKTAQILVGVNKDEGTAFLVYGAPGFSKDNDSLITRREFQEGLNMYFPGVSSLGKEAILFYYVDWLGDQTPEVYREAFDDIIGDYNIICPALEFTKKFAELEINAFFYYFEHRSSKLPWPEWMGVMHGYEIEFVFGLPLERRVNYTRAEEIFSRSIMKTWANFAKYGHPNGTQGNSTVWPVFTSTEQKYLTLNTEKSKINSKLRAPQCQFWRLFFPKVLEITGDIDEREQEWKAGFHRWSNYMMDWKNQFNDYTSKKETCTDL
Amyloid-beta precursor protein (Homo sapiens), sequence (P05067 whole entry): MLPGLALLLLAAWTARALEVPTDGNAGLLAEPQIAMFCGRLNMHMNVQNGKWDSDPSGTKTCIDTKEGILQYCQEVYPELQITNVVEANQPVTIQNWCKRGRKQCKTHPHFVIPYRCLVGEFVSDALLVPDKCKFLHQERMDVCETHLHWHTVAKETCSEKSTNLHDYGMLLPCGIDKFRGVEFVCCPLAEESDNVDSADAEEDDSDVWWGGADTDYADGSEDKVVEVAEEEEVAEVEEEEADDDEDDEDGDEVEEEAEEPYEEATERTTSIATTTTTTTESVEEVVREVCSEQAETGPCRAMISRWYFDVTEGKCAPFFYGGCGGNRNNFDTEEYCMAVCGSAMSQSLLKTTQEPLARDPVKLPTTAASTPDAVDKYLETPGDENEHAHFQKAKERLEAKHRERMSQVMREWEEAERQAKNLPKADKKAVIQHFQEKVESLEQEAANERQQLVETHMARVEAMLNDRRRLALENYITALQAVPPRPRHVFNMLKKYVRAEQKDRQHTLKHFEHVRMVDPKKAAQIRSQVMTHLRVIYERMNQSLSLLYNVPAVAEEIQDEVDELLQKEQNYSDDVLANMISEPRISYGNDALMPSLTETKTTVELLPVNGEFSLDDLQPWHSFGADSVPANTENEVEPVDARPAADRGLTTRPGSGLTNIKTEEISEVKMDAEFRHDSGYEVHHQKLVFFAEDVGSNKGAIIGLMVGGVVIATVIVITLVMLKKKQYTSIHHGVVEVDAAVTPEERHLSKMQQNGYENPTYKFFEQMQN
Acetylcholinesterase (Electrophorus electricus), sequence (O42275 24-633 limits assumed): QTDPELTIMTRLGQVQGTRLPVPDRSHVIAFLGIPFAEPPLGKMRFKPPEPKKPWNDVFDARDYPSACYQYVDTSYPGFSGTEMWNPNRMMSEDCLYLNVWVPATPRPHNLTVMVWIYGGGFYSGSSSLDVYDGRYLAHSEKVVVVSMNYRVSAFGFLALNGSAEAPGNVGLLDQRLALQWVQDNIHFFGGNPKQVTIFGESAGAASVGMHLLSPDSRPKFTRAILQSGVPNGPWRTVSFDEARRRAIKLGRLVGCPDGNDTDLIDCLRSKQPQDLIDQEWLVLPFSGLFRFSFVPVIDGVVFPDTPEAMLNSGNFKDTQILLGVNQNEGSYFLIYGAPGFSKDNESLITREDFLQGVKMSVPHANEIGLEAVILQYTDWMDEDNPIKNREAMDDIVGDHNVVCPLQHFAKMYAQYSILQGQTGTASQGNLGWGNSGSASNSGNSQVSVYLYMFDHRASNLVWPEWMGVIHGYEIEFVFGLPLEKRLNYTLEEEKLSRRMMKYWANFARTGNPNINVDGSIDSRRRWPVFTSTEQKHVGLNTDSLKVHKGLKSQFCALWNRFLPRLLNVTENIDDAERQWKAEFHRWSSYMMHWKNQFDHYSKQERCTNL

| SMILES | Activity [1] | inhibition [2] | IC50 [3] | further results |
| --- | --- | --- | --- | --- |
| CCN(CCCOc1ccc(-c2coc3cc(O)cc(O)c3c2=O)cc1)Cc1ccccc1OC | 0.64 | 17.6% | 16 µM | – |
| CCN(CCCCCCOc1ccc(-c2coc3cc(OCCCCCCN(CC)Cc4ccccc4OC)cc(O)c3c2=O)cc1)Cc1ccccc1OC | 0.13 | 11.6% | 0.51 µM | IC50 [4]: 3.79 µM |
| CCN(CCCCCCOc1cc(O)c2c(=O)c(-c3ccc(O)cc3)coc2c1)Cc1ccccc1 | 1.2 | < 5% | 0.35 µM | Activity [5]: Dose-dependent effect; Activity [6]: 36.1%; inhibition [7]: 72.1%; inhibition [8]: 34.3%; IC50 [9]: 5.8 µM; IC50 [4]: 4.98 µM |
| CCN(CCCOc1ccc(-c2coc3cc(OCCCN(CC)Cc4ccccc4OC)cc(O)c3c2=O)cc1)Cc1ccccc1OC | 0.49 | 12.5% | 0.21 µM | IC50 [4]: 0.16 µM |
| CCN(CCCCCCOc1ccc(-c2coc3cc(O)cc(O)c3c2=O)cc1)Cc1ccccc1OC | 0.38 | < 5% | 1.69 µM | – |
| CN(CCCCOc1ccc(-c2coc3cc(O)cc(O)c3c2=O)cc1)Cc1ccccc1 | 0.32 | 10.8% | 3.79 µM | – |
| O=c1c(-c2ccc(O)cc2)coc2cc(O)cc(O)c12 | 5 | < 5% | – | inhibition [10]: < 5%; inhibition [11]: < 5%; inhibition [12]: < 5% |
| CN(CCCCCCOc1cc(O)c2c(=O)c(-c3ccc(O)cc3)coc2c1)Cc1ccccc1 | 0.65 | < 5% | 4.24 µM | – |
| COc1ccccc1CN(C)CCCOc1ccc(-c2coc3cc(O)cc(O)c3c2=O)cc1 | 0.62 | < 5% | 37.4 µM | – |
| CCN(CCCOc1ccc(-c2coc3cc(O)cc(O)c3c2=O)cc1)Cc1ccccc1 | 0.58 | 11.6% | 42.8 µM | – |
| CN(CCCCOc1cc(O)c2c(=O)c(-c3ccc(O)cc3)coc2c1)Cc1ccccc1 | 1 | 8.9% | 54.5 µM | – |
| COc1ccccc1CN(C)CCCCOc1ccc(-c2coc3cc(O)cc(O)c3c2=O)cc1 | 1.1 | 9.7% | 5.31 µM | – |
| CCN(CCCCOc1ccc(-c2coc3cc(OCCCCN(CC)Cc4ccccc4)cc(O)c3c2=O)cc1)Cc1ccccc1 | 0.26 | 10.3% | 0.9 µM | – |
| COc1ccccc1CN(C)CCCCCCOc1ccc(-c2coc3cc(O)cc(O)c3c2=O)cc1 | 0.4 | < 5% | 5.62 µM | – |
| CN(CCCOc1cc(O)c2c(=O)c(-c3ccc(O)cc3)coc2c1)Cc1ccccc1 | 0.89 | 7.4% | 36.3 µM | – |
| CCN(CCCOc1cc(O)c2c(=O)c(-c3ccc(O)cc3)coc2c1)Cc1ccccc1 | 1.12 | 9.9% | 1.42 µM | – |
| CCN(CCCCOc1cc(O)c2c(=O)c(-c3ccc(O)cc3)coc2c1)Cc1ccccc1 | 2.4 | 10.4% | 2.42 µM | – |
| COc1ccccc1CN(C)CCCOc1cc(O)c2c(=O)c(-c3ccc(O)cc3)coc2c1 | 1.05 | < 5% | 13.5 µM | – |
| CCN(CCCCOc1cc(O)c2c(=O)c(-c3ccc(O)cc3)coc2c1)Cc1ccccc1OC | 1.06 | 7.7% | 0.83 µM | – |
| CCN(CCCCCCOc1cc(O)c2c(=O)c(-c3ccc(O)cc3)coc2c1)Cc1ccccc1OC | 0.56 | < 5% | 0.53 µM | – |
| CCN(CCCCCCOc1ccc(-c2coc3cc(O)cc(O)c3c2=O)cc1)Cc1ccccc1 | 0.29 | < 5% | 38.4 µM | – |
| COc1cc(/C=C/C(=O)CC(=O)/C=C/c2ccc(O)c(OC)c2)ccc1O | – | – | – | inhibition [7]: 64% |
| CCN(CCCCOc1ccc(-c2coc3cc(O)cc(O)c3c2=O)cc1)Cc1ccccc1 | 0.6 | < 5% | 12.8 µM | – |
| COc1cc2c(cc1OC)C(=O)C(CC1CCN(Cc3ccccc3)CC1)C2 (configuration not stated) | – | – | – | Activity [13]: Active |
| CN(CCCCCCOc1ccc(-c2coc3cc(O)cc(O)c3c2=O)cc1)Cc1ccccc1 | 0.3 | 7.7% | 3.54 µM | – |
| COc1ccccc1CN(C)CCCCOc1cc(O)c2c(=O)c(-c3ccc(O)cc3)coc2c1 | 1.56 | < 5% | 5.55 µM | – |
| CCN(CCCOc1cc(O)c2c(=O)c(-c3ccc(O)cc3)coc2c1)Cc1ccccc1OC | 1.02 | < 5% | 0.47 µM | – |
| CCN(CCCCOc1ccc(-c2coc3cc(O)cc(O)c3c2=O)cc1)Cc1ccccc1OC | 1.1 | 6.7% | 1.45 µM | Activity [5]: Dose-dependent effect; Activity [6]: 39.2%; inhibition [7]: 71.9%; inhibition [8]: 24.6%; IC50 [9]: 3.88 µM; IC50 [4]: 15.9 µM |
| CN(CCCOc1ccc(-c2coc3cc(O)cc(O)c3c2=O)cc1)Cc1ccccc1 | 0.46 | < 5% | 49.3 µM | – |
| COc1ccccc1CN(C)CCCCCCOc1cc(O)c2c(=O)c(-c3ccc(O)cc3)coc2c1 | 2.7 | < 5% | 3.19 µM | – |
